According to ChEMBL document CHEMBL1135402, “New serotonin 5-HT(2A), 5-HT(2B), and 5-HT(2C) receptor antagonists: synthesis, pharmacology, 3D-QSAR, and molecular modeling of (aminoalkyl)benzo and heterocycloalkanones” (J Med Chem, 2002):

These molecules were tested against 5-hydroxytryptamine receptor 2A (Homo sapiens, UniProt P28223) (assay: Inhibitory constant for human 5-hydroxytryptamine 2A receptor transfected in to CHO cells). Details: not given.
Type: cell-based
Summary of the method: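 CHO cells stably expressing cloned human 5-HT2A, grown 24 h in dialyzed FCS before harvest; membranes in 50 mM Tris-HCl pH 7.5. […] Ki from IC50 by Cheng–Prusoff.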

Chain of 5-hydroxytryptamine receptor 2A (Homo sapiens, UniProt P28223) (P28223 whole entry): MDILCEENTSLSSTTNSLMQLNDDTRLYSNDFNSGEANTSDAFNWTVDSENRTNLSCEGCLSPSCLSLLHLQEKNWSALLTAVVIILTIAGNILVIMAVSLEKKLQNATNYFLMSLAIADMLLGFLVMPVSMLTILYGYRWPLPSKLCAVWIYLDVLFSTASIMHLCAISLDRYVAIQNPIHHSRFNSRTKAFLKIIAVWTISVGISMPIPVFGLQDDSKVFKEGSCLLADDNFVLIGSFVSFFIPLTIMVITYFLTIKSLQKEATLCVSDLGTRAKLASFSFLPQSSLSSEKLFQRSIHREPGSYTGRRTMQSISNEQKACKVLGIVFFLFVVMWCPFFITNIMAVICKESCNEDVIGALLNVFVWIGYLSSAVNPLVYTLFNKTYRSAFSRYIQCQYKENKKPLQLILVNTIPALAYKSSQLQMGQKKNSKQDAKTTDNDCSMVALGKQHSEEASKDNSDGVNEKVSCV

| Ki | SMILES |
| --- | --- |
| 0.724 nM | O=C1c2ccoc2CCC1CCN1CCC(c2noc3cc(F)ccc23)CC1 (stereo unspecified) |
| 115 nM | O=C(CCCN1CCN(CC2CC(=O)c3ccccc3C2)CC1)c1ccc(F)cc1 (stereo unspecified) |
| 67.6 nM | O=C(CCCN1CCN(CCC2Cc3ccccc3C2=O)CC1)c1ccc(F)cc1 (stereo unspecified) |
| 1.17 nM | O=C1CC(CN2CCC(c3noc4cc(F)ccc34)CC2)Cc2[nH]c3ccccc3c21 (stereo unspecified) |

What follows are molecules tested against T1, 5-hydroxytryptamine receptor 2A (Rattus norvegicus, UniProt P14842) (assay: Inhibitory constant on 5-hydroxytryptamine 2A receptor of Rat frontal cortex). Details: not given.
T1 sequence (P14842 whole entry): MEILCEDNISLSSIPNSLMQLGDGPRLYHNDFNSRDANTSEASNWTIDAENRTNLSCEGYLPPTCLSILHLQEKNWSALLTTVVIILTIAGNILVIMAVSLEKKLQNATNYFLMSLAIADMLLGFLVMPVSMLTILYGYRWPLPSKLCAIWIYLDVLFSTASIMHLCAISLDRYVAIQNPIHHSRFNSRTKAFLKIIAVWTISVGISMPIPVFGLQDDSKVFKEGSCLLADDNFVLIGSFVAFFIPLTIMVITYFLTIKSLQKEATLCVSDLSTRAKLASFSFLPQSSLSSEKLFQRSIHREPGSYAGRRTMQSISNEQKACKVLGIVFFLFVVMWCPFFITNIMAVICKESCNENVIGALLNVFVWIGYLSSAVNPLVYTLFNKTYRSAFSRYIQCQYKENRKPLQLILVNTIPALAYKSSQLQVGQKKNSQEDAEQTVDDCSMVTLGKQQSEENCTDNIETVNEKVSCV
Type: tissue-based

| Ki | SMILES |
| --- | --- |
| > 10000 nM | COc1ccccc1N1CCN(CC2CC(=O)c3ccoc3C2)CC1 (stereo unspecified) |
| 912 nM | CCc1c(C)[nH]c2c1C(=O)CC(CN1CCN(CCCC(=O)c3ccc(F)cc3)CC1)C2 (stereo unspecified) |
| 4.27 nM | CCc1c(C)[nH]c2c1C(=O)CC(CN1CCC(c3noc4cc(F)ccc34)CC1)C2 (stereo unspecified) |
| 195 nM | COc1ccccc1N1CCN(CCC2Cc3ccccc3C2=O)CC1 (stereo unspecified) |
| 19.5 nM | O=C(c1ccc(F)cc1)C1CCN(CCC2CCc3occc3C2=O)CC1 (stereo unspecified) |
| 1.07 nM | O=C1c2ccoc2CCC1CCN1CCC(c2noc3cc(F)ccc23)CC1 (stereo unspecified) |
| 11.7 nM | O=C1CC(CN2CCC(c3noc4cc(F)ccc34)CC2)Cc2sccc21 (stereo in doubt; (-)18h) |
| 11.5 nM | O=C1CC(CN2CCC(c3noc4cc(F)ccc34)CC2)Cc2sccc21 (single isomer, unassigned; (+)) |
| 2.69 nM | O=C1CC(CN2CCC(c3noc4cc(F)ccc34)CC2)Cc2ccccc21 (stereo unspecified) |
| 53.7 nM | O=C(CCCN1CCN(CCC2Cc3cc(F)ccc3C2=O)CC1)c1ccc(F)cc1 (stereo unspecified) |
| 355 nM | O=C1c2ccoc2CCC1CCN1CCN(c2ccccn2)CC1 (stereo unspecified) |
| 191 nM | COc1ccccc1N1CCN(CCC2CCc3occc3C2=O)CC1 (stereo unspecified) |
| 174 nM | O=C1c2ccsc2CCC1CCN1CCN(c2ccccn2)CC1 (stereo unspecified) |
| 8.71 nM | CCc1c(C)[nH]c2c1C(=O)CC(CN1CCC(C(=O)c3ccc(F)cc3)CC1)C2 (stereo unspecified) |

| SMILES | Ki |
| --- | --- |
| O=C1CC(CN2CCN(c3ncccn3)CC2)Cc2occc21 (stereo unspecified) | > 10000 nM |
| O=C1CC(CN2CCN(c3ccccn3)CC2)c2ccccc21 (stereo unspecified) | > 10000 nM |

These molecules were tested against T2, 5-hydroxytryptamine receptor 2B (Rattus norvegicus, UniProt P30994) (assay: Negative log concentration of antagonistic compound was determined on 5-hydroxytryptamine 2B receptor of Rat stomach fundus). Details: read-out: pA2 (converted).
T2 sequence (P30994 whole entry): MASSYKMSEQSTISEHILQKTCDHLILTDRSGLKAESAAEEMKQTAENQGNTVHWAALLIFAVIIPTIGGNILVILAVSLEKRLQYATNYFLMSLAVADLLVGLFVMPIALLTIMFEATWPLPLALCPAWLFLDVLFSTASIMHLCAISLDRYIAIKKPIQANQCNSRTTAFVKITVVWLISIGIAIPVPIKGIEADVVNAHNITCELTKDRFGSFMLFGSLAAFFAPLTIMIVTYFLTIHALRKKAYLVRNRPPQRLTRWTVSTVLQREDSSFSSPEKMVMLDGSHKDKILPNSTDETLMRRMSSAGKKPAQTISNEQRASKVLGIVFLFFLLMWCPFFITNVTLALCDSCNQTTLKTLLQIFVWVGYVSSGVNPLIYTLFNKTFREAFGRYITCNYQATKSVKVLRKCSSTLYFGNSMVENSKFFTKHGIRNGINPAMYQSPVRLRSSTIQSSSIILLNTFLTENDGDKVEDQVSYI
Type: functional, tissue-based
Summary of the method: (§1)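 Rat stomach fundus strips equilibrated 1 h under 1 g load; isometric contractions to cumulative 5-HT (0.01 nM–10 μM) in organ bath. Control curves, then antagonist preincubated before test curve; pA2 from EC50 shift at one antagonist concentration, […].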

| SMILES | Kb |
| --- | --- |
| O=C1CC(CN2CCN(c3ncccn3)CC2)Cc2occc21 (stereo unspecified) | 977 nM |

Each molecule was assayed against T2, 5-hydroxytryptamine receptor 2B (assay: Antagonistic activity on 5-hydroxytryptamine 2B receptor of Rat stomach fundus;ND is not determined). Details: read-out: pA2 (converted).
Type: functional, tissue-based
Summary of the method: as §1

| Kb | SMILES |
| --- | --- |
| 331 nM | O=C(c1ccc(F)cc1)C1CCN(CCC2CCc3ccsc3C2=O)CC1 (stereo unspecified) |

What follows are molecules tested against T3, 5-hydroxytryptamine receptor 2C (Homo sapiens, UniProt P28335) (assay: Inhibitory constant on human 5-hydroxytryptamine 2C receptor transfected in to HeLa cells). Details: not given.
T3 sequence (P28335 whole entry): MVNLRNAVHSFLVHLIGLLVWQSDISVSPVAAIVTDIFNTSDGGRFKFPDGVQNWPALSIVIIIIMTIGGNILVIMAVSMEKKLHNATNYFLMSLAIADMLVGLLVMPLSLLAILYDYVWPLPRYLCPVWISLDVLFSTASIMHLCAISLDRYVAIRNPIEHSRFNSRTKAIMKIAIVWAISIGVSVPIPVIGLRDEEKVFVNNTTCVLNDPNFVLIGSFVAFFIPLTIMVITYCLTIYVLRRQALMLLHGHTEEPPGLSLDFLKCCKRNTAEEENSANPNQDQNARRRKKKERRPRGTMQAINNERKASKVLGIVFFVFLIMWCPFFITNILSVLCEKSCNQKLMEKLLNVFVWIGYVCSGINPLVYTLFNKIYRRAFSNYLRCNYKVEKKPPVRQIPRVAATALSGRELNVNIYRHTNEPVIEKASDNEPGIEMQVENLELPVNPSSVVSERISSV
Type: cell-based
Summary of the method: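 HeLa cells stably expressing cloned human 5-HT2C, grown 24 h in dialyzed FCS; membranes as for human 5-HT2A. [3H]mesulergine (2 nM final) competition, nonspecific with 1 μM mianserine, 1 h at room temperature; GF/B filtration, scintillation counting. Ki via Cheng–Prusoff.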

| Ki | SMILES |
| --- | --- |
| 34.7 nM | O=C1c2ccoc2CCC1CCN1CCC(c2noc3cc(F)ccc23)CC1 (stereo unspecified) |
| 3980 nM | O=C1CC(CN2CCC(c3noc4cc(F)ccc34)CC2)Cc2occc21 (stereo unspecified) |
| > 10000 nM | O=C(CCCN1CCN(CCC2Cc3ccccc3C2=O)CC1)c1ccc(F)cc1 (stereo unspecified) |
| 27.5 nM | O=C1CC(CN2CCC(c3noc4cc(F)ccc34)CC2)Cc2[nH]c3ccccc3c21 (stereo unspecified) |

These molecules were tested against Serotonin receptor 2a and 2c (5HT2A and 5HT2C) (Rattus norvegicus) (UniProt P08909+P14842) (assay: Selectivity ratio towards Ki of 5-hydroxytryptamine 2A receptor to 5-hydroxytryptamine 2C receptor). Details: not given.
Chain of Serotonin receptor 2a and 2c (5HT2A and 5HT2C) (Rattus norvegicus) (P08909 whole entry, looked up): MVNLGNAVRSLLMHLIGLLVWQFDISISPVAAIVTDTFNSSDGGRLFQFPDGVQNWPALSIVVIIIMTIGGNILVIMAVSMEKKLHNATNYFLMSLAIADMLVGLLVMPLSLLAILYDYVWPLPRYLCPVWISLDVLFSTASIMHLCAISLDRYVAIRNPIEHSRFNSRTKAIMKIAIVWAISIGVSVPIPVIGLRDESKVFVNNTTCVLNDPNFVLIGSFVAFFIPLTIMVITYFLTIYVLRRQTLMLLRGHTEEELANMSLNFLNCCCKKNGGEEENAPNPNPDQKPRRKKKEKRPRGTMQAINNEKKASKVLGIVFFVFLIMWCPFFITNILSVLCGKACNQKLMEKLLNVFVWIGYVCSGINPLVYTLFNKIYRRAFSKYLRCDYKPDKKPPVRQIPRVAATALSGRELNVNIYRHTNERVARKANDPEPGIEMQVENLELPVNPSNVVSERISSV
Chain of Serotonin receptor 2a and 2c (5HT2A and 5HT2C) (Rattus norvegicus) (P14842 whole entry, looked up): as the sequence (P14842 whole entry) above
Type: protein assay

| Ratio | SMILES |
| --- | --- |
| 1 | COc1ccccc1N1CCN(CC2CC(=O)c3ccoc3C2)CC1 (stereo unspecified) |
| 219 | O=C(c1ccc(F)cc1)C1CCN(CCC2Cc3cc(F)ccc3C2=O)CC1 (stereo unspecified) |
| 13 | CCc1c(C)[nH]c2c1C(=O)CC(CN1CCN(c3ccccc3OC)CC1)C2 (stereo unspecified) |
| 0.26 | CCc1c(C)[nH]c2c1C(=O)CC(CN1CCN(CCCC(=O)c3ccc(F)cc3)CC1)C2 (stereo unspecified) |
| 89 | CCc1c(C)[nH]c2c1C(=O)CC(CN1CCC(c3noc4cc(F)ccc34)CC1)C2 (stereo unspecified) |
| 1.5 | COc1ccccc1N1CCN(CCC2Cc3ccccc3C2=O)CC1 (stereo unspecified) |
| 5.8 | COc1ccccc1N1CCN(CCC2CCc3ccccc3C2=O)CC1 (stereo unspecified) |
| 10 | O=C1c2sccc2CCC1CCN1CCC(c2noc3cc(F)ccc23)CC1 (stereo unspecified) |
| 29 | O=C(c1ccc(F)cc1)C1CCN(CCC2CCc3ccccc3C2=O)CC1 (stereo unspecified) |
| 18 | O=C(c1ccc(F)cc1)C1CCN(CCC2CCc3occc3C2=O)CC1 (stereo unspecified) |
| 65 | O=C1c2ccoc2CCC1CCN1CCC(c2noc3cc(F)ccc23)CC1 (stereo unspecified) |
| 1780 | O=C(CCCN1CCN(CC2CC(=O)c3ccccc3C2)CC1)c1ccc(F)cc1 (stereo unspecified) |
| 31 | O=C(c1ccc(F)cc1)C1CCN(CCC2CCc3ccsc3C2=O)CC1 (stereo unspecified) |
| 2950 | O=C1CC(CN2CCC(c3noc4cc(F)ccc34)CC2)Cc2occc21 (stereo unspecified) |
| 36 | O=C(CCCN1CCN(CCC2Cc3cc(F)ccc3C2=O)CC1)c1ccc(F)cc1 (stereo unspecified) |
| 89 | O=C1c2ccoc2CCC1CCN1CCN(c2ccccn2)CC1 (stereo unspecified) |
| 3 | COc1ccccc1N1CCN(CCC2CCc3occc3C2=O)CC1 (stereo unspecified) |
| 50 | O=C(CCCN1CCN(CCC2Cc3ccccc3C2=O)CC1)c1ccc(F)cc1 (stereo unspecified) |
| 9.8 | O=C1c2ccsc2CCC1CCN1CCN(c2ccccn2)CC1 (stereo unspecified) |
| 36 | O=C1CC(CN2CCC(c3noc4cc(F)ccc34)CC2)Cc2[nH]c3ccccc3c21 (stereo unspecified) |
| 4.1 | CCc1c(C)[nH]c2c1C(=O)CC(CN1CCC(C(=O)c3ccc(F)cc3)CC1)C2 (stereo unspecified) |

| SMILES | Ratio |
| --- | --- |
| O=C1CC(CN2CCN(c3ncccn3)CC2)Cc2occc21 (stereo unspecified) | 1 |
| O=C1CC(CN2CCN(c3ccccn3)CC2)c2ccccc21 (stereo unspecified) | 0.027 |

The molecules below were run against T1, 5-hydroxytryptamine receptor 2A (assay: Negative log concentration of antagonist on 5-hydroxytryptamine 2A receptor in rat thoracic aorta). Details: read-out: pA2 (converted).
Type: functional, tissue-based

| Kb | SMILES |
| --- | --- |
| 7.59 nM | O=C(c1ccc(F)cc1)C1CCN(CCC2Cc3cc(F)ccc3C2=O)CC1 (stereo unspecified) |
| 158 nM | COc1ccccc1N1CCN(CCC2Cc3ccccc3C2=O)CC1 (stereo unspecified) |
| 191 nM | COc1ccccc1N1CCN(CCC2CCc3ccccc3C2=O)CC1 (stereo unspecified) |
| 33.9 nM | O=C(c1ccc(F)cc1)C1CCN(CCC2CCc3ccccc3C2=O)CC1 (stereo unspecified) |
| 26.3 nM | O=C(c1ccc(F)cc1)C1CCN(CCC2CCc3occc3C2=O)CC1 (stereo unspecified) |
| 0.562 nM | O=C1c2ccoc2CCC1CCN1CCC(c2noc3cc(F)ccc23)CC1 (stereo unspecified) |
| 53.7 nM | O=C(CCCN1CCN(CC2CC(=O)c3ccccc3C2)CC1)c1ccc(F)cc1 (stereo unspecified) |
| 11.2 nM | O=C1CC(CN2CCC(c3noc4cc(F)ccc34)CC2)Cc2occc21 (stereo unspecified) |
| 676 nM | O=C1c2ccoc2CCC1CCN1CCN(c2ccccn2)CC1 (stereo unspecified) |
| 501 nM | COc1ccccc1N1CCN(CCC2CCc3occc3C2=O)CC1 (stereo unspecified) |
| 50.1 nM | O=C(CCCN1CCN(CCC2Cc3ccccc3C2=O)CC1)c1ccc(F)cc1 (stereo unspecified) |
| 490 nM | O=C1c2ccsc2CCC1CCN1CCN(c2ccccn2)CC1 (stereo unspecified) |
